Legend:
SF-539 = test: Antiproliferative activity against human SF-539 cells assessed as cell growth inhibition at 10 uM incubated for 48 hrs by sulforhodamine B assay relative to control; type: functional
Procedure, shortened: (§1)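 NCI-60 single-dose screen at 10^-5 M. Cells grown in RPMI 1640 with 5% FBS and 2 mM L-glutamine, plated at 5,000–40,000 cells/well, and preincubated 24 h. Drug (DMSO stock) added and incubated 48 h at 37 °C, 5% CO2. Adherent cells fixed with cold TCA, stained with 0.4% SRB in 1% acetic acid, dye solubilized in 10 mM trizma base, A515 read. Percent growth taken against time-zero and untreated control.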

NCI-H226 = test: Antiproliferative activity against human NCI-H226 cells assessed as cell growth inhibition at 10 uM incubated for 48 hrs by sulforhodamine B assay relative to control; type: functional; procedure, shortened: as §1
MCF7 = test: Antiproliferative activity against human MCF7 cells assessed as cell growth inhibition at 10 uM incubated for 48 hrs by sulforhodamine B assay relative to control; type: functional; procedure, shortened: as §1
[1] = n-Octanol/phosphate buffer partition coefficient, logP of the compound at pH 7.4 incubated for 85 mins by shake-flask method; type: physicochemical
Procedure, shortened: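 Octanol–water partition by shake-flask: n-octanol with 0.15 M phosphate buffer pH 7.4 at 10:1 volumes. Buffer-phase absorbance read before mixing, then shaken 50 min and centrifuged at 2500 rpm for 35 min. Buffer absorbance read again; P = (Ai−Af)/Af × Vw/Vo.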

UO-31 = test: Antiproliferative activity against human UO-31 cells assessed as cell growth inhibition at 10 uM incubated for 48 hrs by sulforhodamine B assay relative to control; type: functional; procedure, shortened: as §1
PC-3 = test: Antiproliferative activity against human PC-3 cells assessed as cell growth inhibition at 10 uM incubated for 48 hrs by sulforhodamine B assay relative to control; type: functional; procedure, shortened: as §1
HCT-15 = test: Antiproliferative activity against human HCT-15 cells assessed as cell growth inhibition at 10 uM incubated for 48 hrs by sulforhodamine B assay relative to control; type: functional
Procedure, shortened: (§2)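 NCI-60 one-dose prescreen at 10^-5 M. Cells grown in RPMI 1640 with 5% FBS and 2 mM glutamine, preincubated 24 h, then exposed 48 h at 37 °C. Adherent lines TCA-fixed, SRB-stained, A515 read. Growth percent relative to time-zero and control; negative values mean cell kill.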

786-0 = test: Antiproliferative activity against human 786-0 cells assessed as cell growth inhibition at 10 uM incubated for 48 hrs by sulforhodamine B assay relative to control; type: functional
Procedure, shortened: (§3)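 Single-dose NCI-60 prescreen at 10^-5 M. Cells in RPMI 1640 with 5% FBS and 2 mM L-glutamine, seeded 5,000–40,000 cells/well with 24 h preincubation, then drug exposure for 48 h at 37 °C under 5% CO2. Growth read by SRB staining of TCA-fixed cells at 515 nm against time-zero and untreated controls. Negative growth values denote cell kill.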

CCRF-CEM = test: Antiproliferative activity against human CCRF-CEM cells assessed as cell growth inhibition at 10 uM incubated for 48 hrs by sulforhodamine B assay relative to control; type: functional; procedure, shortened: as §3
OVCAR-5 = test: Antiproliferative activity against human OVCAR-5 cells assessed as cell growth inhibition at 10 uM incubated for 48 hrs by sulforhodamine B assay relative to control; type: functional; procedure, shortened: as §1
SNB-75 = test: Antiproliferative activity against human SNB-75 cells assessed as cell growth inhibition at 10 uM incubated for 48 hrs by sulforhodamine B assay relative to control; type: functional; procedure, shortened: as §1
NCI/ADR-RES = test: Antiproliferative activity against human NCI/ADR-RES cells assessed as cell growth inhibition at 10 uM incubated for 48 hrs by sulforhodamine B assay relative to control; type: functional; procedure, shortened: as §1
SK-MEL-2 = test: Antiproliferative activity against human SK-MEL-2 cells assessed as cell growth inhibition at 10 uM incubated for 48 hrs by sulforhodamine B assay relative to control; type: functional; procedure, shortened: as §1
KM12 = test: Antiproliferative activity against human KM12 cells assessed as cell growth inhibition at 10 uM incubated for 48 hrs by sulforhodamine B assay relative to control; type: functional; procedure, shortened: as §1
NCI-H522 = test: Antiproliferative activity against human NCI-H522 cells assessed as cell growth inhibition at 10 uM incubated for 48 hrs by sulforhodamine B assay relative to control; type: functional; procedure, shortened: as §1
A498 = test: Antiproliferative activity against human A498 cells assessed as cell growth inhibition at 10 uM incubated for 48 hrs by sulforhodamine B assay relative to control; type: functional; procedure, shortened: as §3
RXF 393 = test: Antiproliferative activity against human RXF 393 cells assessed as cell growth inhibition at 10 uM incubated for 48 hrs by sulforhodamine B assay relative to control; type: functional; procedure, shortened: as §1
HOP-92 = test: Antiproliferative activity against human HOP-92 cells assessed as cell growth inhibition at 10 uM incubated for 48 hrs by sulforhodamine B assay relative to control; type: functional; procedure, shortened: as §2
MDA-MB-435 = test: Antiproliferative activity against human MDA-MB-435 cells assessed as cell growth inhibition at 10 uM incubated for 48 hrs by sulforhodamine B assay relative to control; type: functional; procedure, shortened: as §1
LOX IMVI = test: Antiproliferative activity against human LOX IMVI cells assessed as cell growth inhibition at 10 uM incubated for 48 hrs by sulforhodamine B assay relative to control; type: functional; procedure, shortened: as §1
HT-29 = test: Antiproliferative activity against human HT-29 cells assessed as cell growth inhibition at 10 uM incubated for 48 hrs by sulforhodamine B assay relative to control; type: functional; procedure, shortened: as §1
SN12C = test: Antiproliferative activity against human SN12C cells assessed as cell growth inhibition at 10 uM incubated for 48 hrs by sulforhodamine B assay relative to control; type: functional; procedure, shortened: as §1
RPMI-8226 = test: Antiproliferative activity against human RPMI-8226 cells assessed as cell growth inhibition at 10 uM incubated for 48 hrs by sulforhodamine B assay relative to control; type: functional; procedure, shortened: as §1
OVCAR-8 = test: Antiproliferative activity against human OVCAR-8 cells assessed as cell growth inhibition at 10 uM incubated for 48 hrs by sulforhodamine B assay relative to control; type: functional; procedure, shortened: as §1
A549 = test: Antiproliferative activity against human A549 cells assessed as cell growth inhibition at 10 uM incubated for 48 hrs by sulforhodamine B assay relative to control; type: functional; procedure, shortened: as §3
HCT-116 = test: Antiproliferative activity against human HCT-116 cells assessed as cell growth inhibition at 10 uM incubated for 48 hrs by sulforhodamine B assay relative to control; type: functional; procedure, shortened: as §2
NCI-H460 = test: Antiproliferative activity against human NCI-H460 cells assessed as cell growth inhibition at 10 uM incubated for 48 hrs by sulforhodamine B assay relative to control; type: functional; procedure, shortened: as §1
NCI-H23 = test: Antiproliferative activity against human NCI-H23 cells assessed as cell growth inhibition at 10 uM incubated for 48 hrs by sulforhodamine B assay relative to control; type: functional; procedure, shortened: as §1
SW-620 = test: Antiproliferative activity against human SW620 cells assessed as cell growth inhibition at 10 uM incubated for 48 hrs by sulforhodamine B assay relative to control; type: functional; procedure, shortened: as §1
M14 = test: Antiproliferative activity against human M14 cells assessed as cell growth inhibition at 10 uM incubated for 48 hrs by sulforhodamine B assay relative to control; type: functional; procedure, shortened: as §1
NCI-H322M = test: Antiproliferative activity against human NCI-H322M cells assessed as cell growth inhibition at 10 uM incubated for 48 hrs by sulforhodamine B assay relative to control; type: functional; procedure, shortened: as §1

Row | SMILES | inhibition at 10 µM (SF-539) [%] | inhibition at 10 µM (NCI-H226) [%] | inhibition at 10 µM (MCF7) [%] | inhibition at 10 µM (UO-31) [%] | inhibition at 10 µM (PC-3) [%] | inhibition at 10 µM (HCT-15) [%] | inhibition at 10 µM (786-0) [%] | inhibition at 10 µM (CCRF-CEM) [%] | inhibition at 10 µM (OVCAR-5) [%] | inhibition at 10 µM (SNB-75) [%] | inhibition at 10 µM (NCI/ADR-RES) [%] | inhibition at 10 µM (SK-MEL-2) [%] | inhibition at 10 µM (KM12) [%] | inhibition at 10 µM (NCI-H522) [%] | inhibition at 10 µM (RXF 393) [%] | inhibition at 10 µM (HOP-92) [%] | inhibition at 10 µM (LOX IMVI) [%] | inhibition at 10 µM (HT-29) [%] | inhibition at 10 µM (SN12C) [%] | inhibition at 10 µM (RPMI-8226) [%] | other results
1 | Cc1cccc(-c2cn3ccnc3c(-c3ccc4ncn(Cc5ccccc5)c4c3)n2)c1 | 7.28 | 1.18 | 22.2 | 41.7 | 24.8 | 35.2 | 21.4 | 21.1 | 6.64 | 21.7 | 12.1 | 6.34 | 22.1 | 28.4 | 2.01 | 28.7 | 14.8 | 42 | 4.72 | 37.5 | logD at 1.417 h [1]: 2.16; inhibition at 10 µM (A498): 22.1%; inhibition at 10 µM (MDA-MB-435): 0.94%; inhibition at 10 µM (OVCAR-8): 11.5%; inhibition at 10 µM (A549): 14.9%; inhibition at 10 µM (HCT-116): 36.7%; inhibition at 10 µM (NCI-H460): 10.1%; inhibition at 10 µM (NCI-H23): 9.09%
2 | COc1ccccc1-c1cn2ccnc2c(-c2ccc3ncn(C4CCCCC4)c3c2)n1 | 8.07 | 25.7 | 8.4 | 24 | 43.1 | 33.6 | 12.3 | 17.4 | 6.61 | 35 | 0.06 | 12.1 | 3.58 | 22.2 | 0.95 | 47.8 | 5.13 | 11.1 | 7.73 | 35.9 | logD at 1.417 h [1]: 1.72; inhibition at 10 µM (SW-620): 3.4%; inhibition at 10 µM (A498): 13.9%; inhibition at 10 µM (OVCAR-8): 8.78%; inhibition at 10 µM (A549): 13.9%; inhibition at 10 µM (M14): 1.12%; inhibition at 10 µM (HCT-116): 28.3%; inhibition at 10 µM (NCI-H460): 9.62%; inhibition at 10 µM (NCI-H23): 2.79%
3 | Brc1cn2ccnc2c(-c2ccc3ncn(C4CCCCC4)c3c2)n1 | 10 | 22.5 | 47.6 | 37.6 | 17.2 | 13.1 | 10 | 7.68 | 6.64 | 21.2 | 8.82 | 10.2 | 67.7 | 16.2 | 5.58 | 30.7 | 15.2 | 5.21 | 6.47 | 14.9 | inhibition at 10 µM (NCI-H322M): 18.1%; inhibition at 10 µM (OVCAR-8): 4.92%; inhibition at 10 µM (A549): 9.36%; inhibition at 10 µM (NCI-H23): 10.2%

From ChEMBL document CHEMBL5247578, “Effective synthesis of benzimidazoles-imidazo[1,2-a]pyrazine conjugates: A comparative study of mono-and bis-benzimidazoles for antitumor activity” (Eur J Med Chem, 2019)
